High-throughput results: PubChem, several laboratories
An excerpt weighted towards active compounds, which were near 12% of everything screened.
WT yeast gro inh – growth inhibition of WT yeast, mitochondrial fusion screen; mitochondrial fusion phenotypic screen, WT strain; AID 1362; 2.1% of 190,000 active; inhibition, % at 10 µM; in the data active = inhibition above about 58%; tested in S. cerevisiae
Cl transport mod – modulators of human KCC2 chloride dependent transport; KCC2 cells, thallium flux FluoZin-2 fluorescence; Q9H2X9; B-score of Tl+ flux slope (higher = more flux/activation; lower = inhibition) at 10 µM; AID 1456; 2.2% of 190,000 active;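 active = thallium flux slope and its plate-corrected score both differing from the plate sample mean at a set confidence after two filtering rounds, in either direction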;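 also: slope of fluorescence scaled to starting intensity during 10 to 20 s after thallium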
Target sequence (Q9H2X9 whole entry, looked up): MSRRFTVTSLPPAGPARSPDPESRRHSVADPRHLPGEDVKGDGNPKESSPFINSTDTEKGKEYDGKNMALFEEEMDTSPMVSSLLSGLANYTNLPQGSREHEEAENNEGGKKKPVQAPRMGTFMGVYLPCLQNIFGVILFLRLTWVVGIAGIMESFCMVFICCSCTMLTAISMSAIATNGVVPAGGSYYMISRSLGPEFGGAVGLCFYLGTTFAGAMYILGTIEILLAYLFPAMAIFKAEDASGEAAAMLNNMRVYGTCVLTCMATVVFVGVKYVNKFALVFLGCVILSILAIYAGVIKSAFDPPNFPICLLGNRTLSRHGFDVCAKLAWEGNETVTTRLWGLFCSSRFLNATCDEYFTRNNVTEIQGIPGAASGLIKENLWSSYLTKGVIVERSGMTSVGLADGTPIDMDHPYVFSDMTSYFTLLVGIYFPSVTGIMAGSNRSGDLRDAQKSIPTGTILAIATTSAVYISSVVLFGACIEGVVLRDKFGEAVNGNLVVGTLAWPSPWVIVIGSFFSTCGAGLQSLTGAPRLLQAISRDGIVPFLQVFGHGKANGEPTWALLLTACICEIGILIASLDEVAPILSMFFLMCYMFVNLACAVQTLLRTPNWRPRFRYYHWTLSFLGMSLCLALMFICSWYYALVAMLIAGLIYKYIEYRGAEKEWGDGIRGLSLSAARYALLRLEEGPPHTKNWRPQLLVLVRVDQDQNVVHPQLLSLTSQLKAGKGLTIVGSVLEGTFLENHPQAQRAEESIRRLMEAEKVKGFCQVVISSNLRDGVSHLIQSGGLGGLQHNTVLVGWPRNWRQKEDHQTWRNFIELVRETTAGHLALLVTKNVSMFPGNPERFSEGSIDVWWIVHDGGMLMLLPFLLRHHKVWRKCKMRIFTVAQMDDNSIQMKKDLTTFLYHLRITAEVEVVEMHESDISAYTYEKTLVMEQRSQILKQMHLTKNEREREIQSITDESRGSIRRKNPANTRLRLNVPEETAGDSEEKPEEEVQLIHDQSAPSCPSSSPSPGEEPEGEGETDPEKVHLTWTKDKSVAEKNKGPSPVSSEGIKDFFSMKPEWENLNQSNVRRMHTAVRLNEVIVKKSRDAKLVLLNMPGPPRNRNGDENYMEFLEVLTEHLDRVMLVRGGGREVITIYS
ROMK mod – human ROMK K+ channel modulation, primary screen; P48048; Tet-inducible ROMK, thallium flux fluorescence; actives lie on both sides; B-score at 10 µM; 2% of 130,000 active;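 active = signal ratio slope over the read window, or its plate-corrected B-score, at least 3 SD from the plate mean, either direction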;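 also: B-score of the F/F0 ratio slope over 7 to 12 s after thallium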
Diaph inh CS – counter-screen for diaphorase-based assays: diaphorase inhibitors and chemical oxidizers. inhibition, % at 20 µM. AID 1217. diaphorase resazurin-to-resorufin fluorescence, NADH, 16 min; bacterial (C. kluyveri) enzyme, not human. 0.69% of 190,000 active;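 active = primary screen inhibition at 20 µM above a set limit, cut at about 50% in these data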
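material = Clostridium kluyveri diaphorase enzyme | amount = 0.14 U/mL diaphorase, enzyme working solution | schedule = incubation 16 min, room temperature | detection = fluorescence of resorufin formed from resazurin, Ex 544/Em 590 nm | benchmarks = positive control minus NADH, DMSO neutral control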
Lmaj promast – reduces viability of Leishmania major promastigotes; resazurin fluorescence viability; inhibition, % at 10 µM; 9% of 200,000 active; in the data active = inhibition above about 50%;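 also: promastigotes grown with compound for 44 hours at 28 °C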
Diaph act CS – diaphorase activation or chemical reduction counter-screen; 0.005% of 190,000 active; activation factor at 20 µM; Diaphorase/resazurin coupled assay, resorufin fluorescence, 16 min; stronger effect = higher value; 1 = vehicle wells, 0 = NADH-free wells; AID 1229;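 active = diaphorase activity raised at least twofold by the compound at 20 µM; inactive = activation factor below 2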
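Material: purified diaphorase enzyme from Clostridium kluyveri; Also added: 0.114 mM NADH and 0.1 mM resazurin, final amounts; Doses: single compound dose of 20 µM, 1% DMSO final; Times: 16 min enzyme reaction, ambient temperature; Detection: resorufin fluorescence, excitation 544 nm, emission 590 nm; Measure: increased resorufin signal from activators or reducing compounds.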
KCC2 secondary – KCC2 (human) modulation, secondary assay. shares compounds with Cl transport mod. HEK293-KCC2, thallium flux, FluoZin2 fluorescence; stronger effect = higher value. normalised thallium flux (F/F0 slope) at 10 µM. 15% of 3,700 active. AID 1713;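 active = thallium flux slope above the same plate's solvent-only control mean plus 3 SD; inconclusive = the two replicate wells disagree; inactive = no significant difference from solvent-only control wells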
KCC2 bumet counter – thallium flux despite bumetanide block in KCC2 cells, secondary assay 3. shares compounds with Cl transport mod. HEK293-KCC2 + bumetanide/ouabain, thallium flux FluoZin2; stronger effect = higher value. normalized thallium flux at 10 µM. 49% of 3,700 active. AID 1714;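 active = thallium entry rate above the same plate's blocked-transporter control wells by more than 3 SD; inconclusive = the two repeat wells disagree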;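 also: raw slope of fluorescence over initial fluorescence between 10 and 20 s after thallium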
KCC2 sec2 – KCC2 (human) modulation, second secondary assay; AID 1715; 23% of 3,700 active; normalized thallium flux at 10 µM; shares compounds with Cl transport mod; HEK293-KCC2, thallium flux FluoZin2 fluorescence; actives lie on both sides; F/F0 rise rate, 10–20 s post-thallium;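 active = thallium flux slope more than 3 SD above or below the plate's solvent-only control mean, mostly below; inconclusive = the two repeat wells disagreed; inactive = no significant shift from solvent-only controls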
HEK counter1 – acts in parental HEK cells, KCC2 counter-screen | shares compounds with Cl transport mod | AID 1716 | 46% of 3,700 active | HEK293 parental cells, thallium flux FluoZin2, ouabain; baseline-ratio fluorescence slope, 10–20 s after thallium | thallium flux rate (normalised fluorescence) at 10 µM;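 active = thallium flux rate significantly above the same plate's solvent-only control wells, beyond their mean plus 3 SD; inconclusive = the two replicate wells gave conflicting results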
KCC2 ouabain – modulates human KCC2 on retest with ouabain. shares compounds with Cl transport mod. HEK293-KCC2, thallium flux FluoZin2 fluorescence; bidirectional: low = inhibitor, high = activator. raw Tl+ flux slope (below DMSO = inhibition, above = activation) at 10 µM. 48% of 3,700 active. AID 1717;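 active = thallium flux slope beyond 3 SD from same-plate DMSO control mean in most replicates, usually higher, sometimes lower; inconclusive = repeat tests gave conflicting results; inactive = no significant difference from controls in most replicates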;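 also: slope of initial-normalized fluorescence between seconds 10 and 20 after thallium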
HEK counter2 – parental HEK flux effect, counter-screen 2; HEK293 parental, thallium flux FluoZin-2 fluorescence slope; 33% of 3,700 active; thallium flux slope at 10 µM; shares compounds with Cl transport mod;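 active = thallium flux slope above the same plate's solvent-control mean plus 3 SD in both duplicate wells; inconclusive = duplicate wells that disagreed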;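 also: run without ouabain in cells lacking the KCC2 cotransporter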
A number is an active result; . = inactive; ? = inconclusive; / = no result given.

SMILES	WT yeast gro inh	Cl transport mod	ROMK mod	Diaph inh CS	Lmaj promast	Diaph act CS	KCC2 secondary	KCC2 bumet counter	KCC2 sec2	HEK counter1	KCC2 ouabain	HEK counter2
CSc1nc(-c2ccccc2)nc(N2CCOCC2)c1C(C)=O	.	.	.	.	.	.	/	/	/	/	/	/
CC(=O)NNC(=O)c1nc(-c2ccccc2)c(C)o1	/	.	/	/	/	/	/	/	/	/	/	/
CC[N+](C)(CC)CC(O)COCC1COc2ccccc2O1 (stereo not given)	.	.	/	.	.	.	/	/	/	/	/	/
O=C(COc1ccccc1)Nc1nnc(-c2ccc(Cl)s2)o1	.	/	/	.	.	.	0.014	0.022	.	0.012	.	0.012
C=CCn1nc([N+](=O)[O-])nc1Sc1cccc2cccnc12	.	12	.	.	58	.	0.015	0.06	.	0.018	0.036	0.011
Cc1nnc2nc(-c3ccccc3)nc(-c3ccccc3)n12	/	.	/	/	/	/	/	/	/	/	/	/
C/C(=N\N1CCN(C2c3ccccc3-c3ccccc32)CC1)c1cccnc1	.	.	/	.	.	.	/	/	/	/	/	/
CCN(CC)C(=S)NC(=O)C12CC3CC(CC(C3)C1)C2	.	20	.	.	.	.	.	0.055	0.042	0.028	0.043	0.034
Cc1nn(-c2ccccc2)c(N)c1-c1ccccc1	.	.	.	.	.	.	/	/	/	/	/	/
COc1cc(OC)cc(-c2nnc(SCC(=O)N(C(C)C)C(C)C)o2)c1	.	/	.	.	.	.	/	/	/	/	/	/
O=C(c1cccc(N2C(=O)C3CC=CCC3C2=O)c1)N1CCCCCC1 (stereo not given)	.	.	/	.	.	.	/	/	/	/	/	/
CSc1nnc2c(n1)OC(c1ccccn1)N(C(C)=O)c1ccccc1-2 (stereo not given)	.	.	/	.	.	.	/	/	/	/	/	/
CCOC(=O)c1cccc(C(=O)Nc2nc3ccc(OC)cc3s2)n1	.	91	.	.	.	.	0.027	0.079	?	0.041	0.041	0.039
COC(=O)c1cc(C(=O)Nc2cc(C)ccn2)cc([N+](=O)[O-])c1	.	/	.	.	.	.	/	/	/	/	/	/
CCn1c(SCC(=O)N(Cc2ccccc2)C2CCS(=O)(=O)C2)nc2ccccc2c1=O (stereo not given)	.	/	/	.	.	.	.	0.012	.	0.011	?	0.013
O=C(c1ccc(COc2ccc3c(c2)CCC3)o1)N1CCN(c2ccccc2)CC1	/	/	/	/	.	/	/	/	/	/	/	/
Cc1[nH]c2ccccc2c1Cc1n[nH]c(=S)n1C	.	-6.4	/	.	.	.	.	.	0.024	.	0.011	.
N#CCC(=O)Nc1ccc(C(=O)OCC(=O)Nc2ccccc2Sc2ccccc2)cc1	.	.	.	.	.	.	/	/	/	/	/	/
N#Cc1ccccc1CSc1nc2ccc(NC(=O)c3ccccc3C(=O)O)cc2s1	.	-3.6	.	.	.	.	.	.	.	.	0.017	.
CC(C)n1c(O)c(N=Nc2ccc(Cl)c(C(=O)O)c2)c2ccccc21	/	.	/	/	/	/	/	/	/	/	/	/
CC(Sc1nc2cc([N+](=O)[O-])ccc2n1-c1ccc(F)cc1)C(=O)NCc1ccc2c(c1)OCO2 (stereo not given)	.	10	.	.	.	.	.	0.015	.	0.013	.	0.012
O=c1cc(-c2ccccc2)nc2c(-c3ccccc3)c(C(F)(F)F)[nH]n12	/	3.8	/	/	/	/	.	0.014	.	0.011	.	.
S=c1[nH]nc(-c2ccc(Cl)cc2)n1/N=C/C=C/c1ccco1	/	30	.	/	/	/	0.016	0.11	.	0.036	0.038	0.015
CCc1nc2c(c(=O)c3ccccc3n2C)c(=O)n1C1CCCCCC1	.	.	/	.	.	.	/	/	/	/	/	/
Cc1ccc(S(=O)(=O)N2CCC(C(=O)NCc3ccccc3Cl)CC2)cc1	.	-2.9	.	.	73	.	.	.	.	.	0.015	.
SMILES	WT yeast gro inh	Cl transport mod	ROMK mod	Diaph inh CS	Lmaj promast	Diaph act CS	KCC2 secondary	KCC2 bumet counter	KCC2 sec2	HEK counter1	KCC2 ouabain	HEK counter2
CN(C)C(=S)Nc1nc2ccccc2s1	74	69	.	.	.	.	0.017	0.089	.	0.032	0.059	0.017
O=c1c2ccccc2[nH]c(=S)n1CCc1ccccc1	.	29	.	.	.	.	0.027	0.072	.	0.11	0.061	0.055
O=C(NC(=S)N1CCN(c2ccc(O)cc2)CC1)c1cccs1	/	.	/	/	/	/	/	/	/	/	/	/
S=C(NCCc1ccccc1)N/N=C/c1c(Cl)cccc1Cl	.	7.9	.	.	.	.	?	0.019	?	0.015	0.032	0.017
O=C(NCCc1cn2ccccc2n1)c1cc(COc2ccc3ncccc3c2)on1	.	/	.	.	.	.	.	.	.	.	?	.
CC1CCN(CCOc2ccccc2-c2ccccc2)CC1	.	.	.	.	.	.	/	/	/	/	/	/
COc1ccc(C2C(C#N)=C(N)N(c3cccnc3)C3=C2C(=O)CC(C)(C)C3)cc1OC (stereo not given)	.	.	.	.	.	.	/	/	/	/	/	/
CCOC(=O)c1ccc(NC(=O)CC2C(=O)N(c3ccc(F)cc3)C(=O)N2CCC(C)C)cc1 (stereo not given)	.	-3.5	.	.	.	.	.	.	.	.	.	.
O=C(COc1nc2ccccc2nc1N1CCOCC1)NC1CCCCC1	.	.	/	.	.	.	/	/	/	/	/	/
Cc1ccc([N+](=O)[O-])cc1NC(=O)CCCOc1ccccc1	.	/	/	.	.	.	/	/	/	/	/	/
Cn1nc(C(=O)OCC(=O)NC2CCS(=O)(=O)C2)c2ccccc2c1=O (stereo not given)	.	.	.	.	.	.	/	/	/	/	/	/
CC(=O)c1c(N2CCOCC2)[nH]c(-c2ccccc2)nc1=S	.	13	.	.	.	.	0.017	0.032	?	0.019	0.041	?
CCN(CC)CC#CCOC(=O)C(O)(c1ccccc1)C1CCCCC1 (stereo not given)	.	.	/	.	.	.	.	.	.	.	.	.
Cc1noc(C)c1S(=O)(=O)Nc1ccc(C(=O)NC2CCCCCC2)cc1	.	-4.21	.	.	.	.	?	.	.	.	.	.
COc1ccc(NC(=O)Cc2coc3cc(C)ccc23)cc1S(=O)(=O)N1CCOCC1	.	.	/	.	.	.	/	/	/	/	/	/
CCOC(=O)C1CCCNC1=O (stereo not given)	/	.	/	/	/	/	/	/	/	/	/	/
CCc1ccc(C2=NNC(=Nc3cccc(S(=O)(=O)N(C)C)c3)SC2)cc1	.	.	.	.	.	.	/	/	/	/	/	/
